# Data from ChEMBL document CHEMBL1152597, “Push-pull benzothiazole derivatives as probes for detecting beta-amyloid plaques in Alzheimer's brains” (Bioorg Med Chem, 2009).
# The source made the active and inactive calls. No cut-off for these calls is given here.
# Tests used:
# [1] = target: Amyloid-beta precursor protein (Homo sapiens) (UniProt P05067); test: Binding affinity to beta-amyloid plaques in normal patient brain section by immunohistochemical staining
# Method in brief: (§1)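 Probe staining was done on 5 µm sections of temporal cortex from AD brain and from adult normal brain, read by fluorescence microscopy. Serial sections were immunostained with anti-Aβ antibodies to compare the plaque staining pattern.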
# [2] = Inhibition of amyloid beta (1-42) aggregation by thioflavin T competition binding experiment
# [3] = target: Amyloid-beta precursor protein (Homo sapiens) (UniProt P05067); test: Binding affinity to beta-amyloid plaques in Alzheimer's disease patient temporal cortex by immunohistochemical staining; format: tissue-based; method in brief: as §1
# Mus musculus [4] = organism: Mus musculus; test: Binding affinity to beta-amyloid plaques in Alzheimer's disease Tg2576 mouse brain by thioflavin S staining; format: tissue-based
# Method in brief: (§2)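 Tg2576 (female, 27-month-old) and wild-type (female, 27-month-old) mouse brains were cut into 10 µm serial sections. Sections were incubated 10 min with probe in 50% EtOH, washed twice for 1 min in 50% EtOH and examined by fluorescence microscopy. Serial sections were counterstained with thioflavin S to confirm plaques.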
# Mus musculus [5] = organism: Mus musculus; test: Binding affinity to beta-amyloid plaques in wild type mouse assessed as accumulation in brain by thioflavin S staining; format: tissue-based; method in brief: as §2
# Chain of Amyloid-beta precursor protein (Homo sapiens) (P05067 whole entry): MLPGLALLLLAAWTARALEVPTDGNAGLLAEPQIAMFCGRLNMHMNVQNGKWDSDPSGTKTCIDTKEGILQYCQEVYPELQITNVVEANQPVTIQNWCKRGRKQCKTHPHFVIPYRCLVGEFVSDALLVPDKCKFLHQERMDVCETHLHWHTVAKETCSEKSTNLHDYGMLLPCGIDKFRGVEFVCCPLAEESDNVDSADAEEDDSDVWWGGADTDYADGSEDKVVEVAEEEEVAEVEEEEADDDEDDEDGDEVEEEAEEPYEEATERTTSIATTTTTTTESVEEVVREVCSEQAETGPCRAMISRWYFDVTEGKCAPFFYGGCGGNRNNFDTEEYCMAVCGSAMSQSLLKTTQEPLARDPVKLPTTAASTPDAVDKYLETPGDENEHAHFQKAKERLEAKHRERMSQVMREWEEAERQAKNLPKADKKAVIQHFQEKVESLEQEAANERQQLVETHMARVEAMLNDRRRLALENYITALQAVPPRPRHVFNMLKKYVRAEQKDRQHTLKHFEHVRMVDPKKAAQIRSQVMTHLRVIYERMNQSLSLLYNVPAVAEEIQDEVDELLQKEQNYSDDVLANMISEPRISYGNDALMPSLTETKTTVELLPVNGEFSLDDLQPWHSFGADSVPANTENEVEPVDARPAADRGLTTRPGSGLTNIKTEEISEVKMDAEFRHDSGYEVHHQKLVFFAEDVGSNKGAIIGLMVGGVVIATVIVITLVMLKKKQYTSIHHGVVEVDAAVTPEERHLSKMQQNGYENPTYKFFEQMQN
SMILES,Activity [1],IC50 [2] [nM],Activity [3],Activity (Mus musculus [4]),Activity (Mus musculus [5])
CN(C)c1ccc2nc(C=C(C#N)C#N)sc2c1,inactive,120,Active,Active,inactive
CN(C)c1ccc2nc(/C=C/c3ccc(C=C(C#N)C#N)cc3)sc2c1,inactive,110,Active,Active,inactive
[11CH3]Nc1ccc(-c2nc3ccc(O)cc3s2)cc1 [PITTSBURGH COMPOUND B],,670,,,
